From ChEMBL document CHEMBL1145346, “Probing hot spots at protein-ligand binding sites: a fragment-based approach using biophysical methods” (J Med Chem, 2006)
Activity calls are given as the source filed them. The calls are words filed in the database; no cut-off is given here.

T1: 2-dehydropantoate 2-reductase (Escherichia coli K-12, UniProt P0A9J4)
T1 sequence (P0A9J4 whole entry): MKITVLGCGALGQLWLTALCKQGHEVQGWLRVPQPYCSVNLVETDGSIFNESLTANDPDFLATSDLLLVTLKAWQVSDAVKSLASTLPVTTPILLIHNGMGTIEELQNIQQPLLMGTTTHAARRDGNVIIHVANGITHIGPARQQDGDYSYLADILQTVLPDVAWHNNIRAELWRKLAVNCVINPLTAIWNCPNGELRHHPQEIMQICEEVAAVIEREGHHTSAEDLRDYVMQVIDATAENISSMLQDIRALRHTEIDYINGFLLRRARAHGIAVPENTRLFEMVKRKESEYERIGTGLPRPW

T2: 2-dehydropantoate 2-reductase (Escherichia coli K-12) (UniProt P0A9J4)
T2 sequence (whole entry): T1 sequence (P0A9J4 whole entry)

B1: 2-dehydropantoate 2-reductase (Escherichia coli K-12), P0A9J4 (protein)
chain: T1 sequence (P0A9J4 whole entry)

Key:
[1] = molecular target: T1, 2-dehydropantoate 2-reductase; test: Binding affinity to Escherichia coli KPR; assay type: single protein
Summary of the method: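 Isothermal titration calorimetry with His6-tagged E. coli KPR in 0.1 M HEPES/HCl, pH 7.7, at 27 °C. Data were corrected for heat of dilution and fitted to a single-site binding model. For weak ligands (Kd > 100 µM), stoichiometry was fixed at n = 1, determined from active-site titrations with NADPH or NADP+. Errors are from curve fitting for single runs, or SD across multiple experiments.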

[2] = molecular target: T2, 2-dehydropantoate 2-reductase (Escherichia coli K-12); test: Inhibition of Escherichia coli KPR at 1 mM
Summary of the method: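 Single-point screen of His6-tagged E. coli KPR activity at pH 7.5-7.7. Ligand was tested at 1 mM with 20 µM NADPH, 1 mM ketopantoate and 2 nM enzyme. The result is reported as percent inhibition.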

[3] = molecular target: T1, 2-dehydropantoate 2-reductase; test: Inhibition of Escherichia coli KPR; assay type: single protein
Summary of the method: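 His6-tagged E. coli KPR assayed at pH 7.5-7.7. It catalyses ketopantoate reduction with NADPH as cofactor. In the screen, ligand was tested at 1 mM with 20 µM NADPH, 1 mM ketopantoate and 2 nM enzyme. Ki was measured with five inhibitor concentrations against six NADPH concentrations, with NADPH as the varied substrate, and data were fitted to competitive or noncompetitive inhibition equations.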

[4] = molecular target: T2, 2-dehydropantoate 2-reductase (Escherichia coli K-12); test: Inhibition of Escherichia coli KPR at 5 mM
[5] = molecular target: T2, 2-dehydropantoate 2-reductase (Escherichia coli K-12); test: Inhibition of Escherichia coli KPR at 20 mM
[6] = molecular target: T2, 2-dehydropantoate 2-reductase (Escherichia coli K-12); 11 mM
[7] = molecular target: 2-dehydropantoate 2-reductase (Escherichia coli) (UniProt P0A9J4); test: Inhibition of Escherichia coli KPR

Molecule | Kd [1] [µM] | Ki [3] [µM] | also measured
NC(=O)c1ccc[n+]([C@@H]2O[C@H](COP(=O)([O-])OP(=O)(O)OC[C@H]3O[C@@H](n4cnc5c(N)ncnc54)[C@H](OP(=O)(O)O)[C@@H]3O)[C@@H](O)[C@H]2O)c1 [NICOTINAMIDE ADENINE DINUCLEOTIDE PHOSPHATE] | 5.8 |  | 
Nc1ncnc2c1ncn2[C@@H]1O[C@H](COP(=O)(O)OP(=O)(O)OCC2OC(O)[C@H](O)[C@@H]2O)[C@@H](O)[C@H]1OP(=O)(O)O (stereo partly drawn) | 61 | 200 | Activity [2]: Active
NC(=O)C1=CN(C2OC(COP(=O)(O)OP(=O)(O)OC[C@H]3O[C@@H](n4cnc5c(N)ncnc54)[C@H](O)[C@@H]3O)[C@H](O)[C@@H]2O)C=CC1 (stereo partly drawn) | 66 |  | 
Nc1ncnc2c1ncn2[C@@H]1O[C@H](COP(=O)(O)O)[C@@H](O)[C@H]1O [ADENOSINE PHOSPHATE] | > 5000 | 6300 | Activity [2]: Active
NC(=O)c1ccc[n+]([C@@H]2O[C@H](COP(=O)([O-])O)[C@@H](O)[C@H]2O)c1 |  |  | inhibition [4]: 0%
Nc1ncnc2c1ncn2[C@@H]1O[C@H](COP(=O)(O)OP(=O)(O)OC[C@H]2OC(O)[C@H](O)[C@@H]2O)[C@@H](O)[C@H]1O (stereo partly drawn) [ADENOSINE DIPHOSPHATE RIBOSE] | 6300 |  | 
Nc1ncnc2c1ncn2[C@@H]1O[C@H](COP(=O)(O)OP(=O)(O)OCC2OC(O)[C@H](O)[C@@H]2O)[C@@H](O)[C@H]1O (stereo partly drawn) |  |  | inhibition [4]: 0%
NC(=O)c1ccc[n+]([C@@H]2O[C@H](COP(=O)([O-])OP(=O)(O)OC[C@H]3O[C@@H](n4cnc5c(N)ncnc54)[C@H](O)[C@@H]3O)[C@@H](O)[C@H]2O)c1 [NADIDE] | 6900 |  | inhibition [5]: 10%
Nc1nc2c(ncn2[C@@H]2O[C@H](COP(=O)(O)OP(=O)(O)O)[C@@H](O)[C@H]2O)c(=O)[nH]1 | 373 |  | 
Nc1ncnc2c1ncn2[C@@H]1O[C@H](COP(=O)(O)OP(=O)(O)O)[C@@H](O)[C@H]1O [ADENOSINE DIPHOSPHATE] | 360 | 1050 | Activity [2]: Active
Nc1ncnc2c1ncn2[C@@H]1O[C@H](COP(=O)(O)O)[C@@H](O)[C@H]1OP(=O)(O)O | 100 | 240 | Activity [2]: Active
NC(=O)c1cccnc1 |  |  | inhibition [6]: 0%
NC(=O)c1ccc[n+]([C@@H]2O[C@H](COP(=O)([O-])OP(=O)(O)OC[C@H]3O[C@@H](n4cnc5c(N)ncnc54)[C@H](OP(=O)(O)O)[C@@H]3O)[C@@H](O)[C@H]2O)c1 [SODIUM beta-NICOTINAMIDE ADENINE DINUCLEOTIDE PHOSPHATE] | 0.26 |  | 
O=P(O)(O)O [PHOSPHORIC ACID] |  | 27000 | 
Nc1nc2c(ncn2[C@@H]2O[C@H](COP(=O)(O)OP(=O)(O)OP(=O)(O)O)[C@@H](O)[C@H]2O)c(=O)[nH]1 [GUANOSINE TRIPHOSPHATE] | 153 |  | 
Nc1ncnc2c1ncn2[C@@H]1O[C@H](COP(=O)(O)OP(=O)(O)OP(=O)(O)O)[C@@H](O)[C@H]1O [ADENOSINE TRIPHOSPHATE] | 130 | 610 | Activity [2]: Active
B1 |  |  | Km [7]: 750 µM
